According to ChEMBL document CHEMBL3045565, “Microwave synthesis, characterization and bio-efficacy evaluation of novel chalcone based 6-carbethoxy-2-cyclohexen-1-one and 2H-indazol-3-ol derivatives” (Eur J Med Chem, 2013):
In brackets after ≈: the same amount, converted by molar mass.

Experiments:
Assay type in all cases: functional
[1] = test system: Radical scavenging activity; assay: Antioxidant activity assessed as DPPH free radical scavenging activity at 500 ug/mL after 20 min by UV-Vis spectrophotometric analysis
Procedure, shortened: (§1)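 DPPH radical scavenging: samples were held at room temperature for 20 min in the dark, and absorbance was read at 517 nm. The control contained DMSO without compound, and methanol was used for baseline correction. Scavenging percentage was calculated from the absorbances.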

[2] = test system: Radical scavenging activity; assay: Antioxidant activity assessed as DPPH free radical scavenging activity at 300 ug/mL after 20 min by UV-Vis spectrophotometric analysis; procedure, shortened: as §1
Xanthomonas oryzae = assay: Antibacterial activity against Xanthomonas oryzae ITCC B-47 assessed as as growth inhibition at 100 ug/disk after 24 hr by disk diffusion method; conditions: ITCC B-47, 24 h, read-out: DIZ
Rhizoctonia solani = assay: Antifungal activity against Rhizoctonia solani ITCC 5563 by food poisoning method
Procedure, shortened: (§2)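 Poisoned food technique on PDA at several concentrations. A 5 mm mycelial plug from the growing edge of a 2-week-old colony was placed inoculum-side down at the plate centre. Plates incubated at 27 °C until control growth was nearly complete. Colony diameter measured, percent inhibition calculated against control, LC50 derived. Four replicates per treatment.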

[3] = test system: Radical scavenging activity; assay: Antioxidant activity assessed as DPPH free radical scavenging activity at 60 ug/mL after 20 min by UV-Vis spectrophotometric analysis; procedure, shortened: as §1
Bacillus thuringiensis = assay: Antibacterial activity against Bacillus thuringiensis MTCC 6941 assessed as growth inhibition at 100 ug/disk after 24 hr by disk diffusion method; conditions: MTCC 6941, 24 h, read-out: DIZ
Procedure, shortened: (§3)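 Disk diffusion on nutrient agar. Strains kept on NA slants at 37 °C and subcultured in nutrient broth before testing. A log-phase culture was spread on solidified medium, and sterile disks were loaded with compound from DMSO stock. DMSO served as control, with commercial antibiotics for reference. Plates ran 24 h at 37 °C, and inhibition zones (mm) were read in quadruplicate.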

Bacillus pumilus = assay: Antibacterial activity against Bacillus pumilus MTCC 2466 assessed as growth inhibition at 100 ug/disk after 24 hr by disk diffusion method; conditions: MTCC 2466, 24 h, read-out: DIZ; procedure, shortened: as §3
[4] = test system: Radical scavenging activity; assay: Antioxidant activity assessed as DPPH free radical scavenging activity at 100 ug/mL after 20 min by UV-Vis spectrophotometric analysis; procedure, shortened: as §1
Staphylococcus aureus = assay: Antibacterial activity against Staphylococcus aureus MTCC 3160 assessed as growth inhibition at 100 ug/disk after 24 hr by disk diffusion method; conditions: MTCC 3160, 24 h, read-out: DIZ; procedure, shortened: as §3
[5] = test system: Radical scavenging activity; assay: Antioxidant activity assessed as DPPH free radical scavenging activity at 80 ug/mL after 20 min by UV-Vis spectrophotometric analysis; procedure, shortened: as §1
[6] = test system: Radical scavenging activity; assay: Antioxidant activity assessed as DPPH free radical scavenging activity at 40 ug/mL after 20 min by UV-Vis spectrophotometric analysis; procedure, shortened: as §1
Klebsiella pneumoniae = assay: Antibacterial activity against Klebsiella pneumoniae MTCC 7028 assessed as growth inhibition at 100 ug/disk after 24 hr by disk diffusion method; conditions: MTCC 7028, 24 h, read-out: DIZ; procedure, shortened: as §3
[7] = test system: Radical scavenging activity; assay: Antioxidant activity assessed as DPPH free radical scavenging activity after 20 min by UV-Vis spectrophotometric analysis; design: concentration or dose not given beside the values; procedure, shortened: as §1
[8] = test system: Radical scavenging activity; assay: Antioxidant activity assessed as DPPH free radical scavenging activity at 400 ug/mL after 20 min by UV-Vis spectrophotometric analysis; procedure, shortened: as §1
[9] = test system: Radical scavenging activity; assay: Antioxidant activity assessed as DPPH free radical scavenging activity at 200 ug/mL after 20 min by UV-Vis spectrophotometric analysis; procedure, shortened: as §1
[10] = test system: Radical scavenging activity; assay: Antioxidant activity assessed as DPPH free radical scavenging activity at 10 ug/mL after 20 min by UV-Vis spectrophotometric analysis; procedure, shortened: as §1
[11] = test system: Radical scavenging activity; assay: Antioxidant activity assessed as DPPH free radical scavenging activity at 20 ug/mL after 20 min by UV-Vis spectrophotometric analysis; procedure, shortened: as §1
Dickeya chrysanthemi = assay: Antibacterial activity against Erwinia chrysanthemi ITCC B-40 assessed as as growth inhibition at 100 ug/disk after 24 hr by disk diffusion method; conditions: ITCC B-40, 24 h, read-out: DIZ; procedure, shortened: as §3
Pseudomonas aeruginosa = assay: Antibacterial activity against Pseudomonas aeruginosa MTCC 2581 assessed as growth inhibition at 100 ug/disk after 24 hr by disk diffusion method; conditions: MTCC 2581, 24 h, read-out: DIZ; procedure, shortened: as §3
Athelia rolfsii = assay: Antifungal activity against Athelia rolfsii ITCC 6181 by food poisoning method; conditions: Agroathelia rolfsii; procedure, shortened: as §2

SMILES	Activity [1] [%]	Activity [2] [%]	zone of inhibition at 100 µg/disc (Xanthomonas oryzae) [mm]	LC50 (Rhizoctonia solani) [µg/mL]	Activity [3] [%]	zone of inhibition at 100 µg/disc (Bacillus thuringiensis) [mm]	zone of inhibition at 100 µg/disc (Bacillus pumilus) [mm]	Activity [4] [%]	zone of inhibition at 100 µg/disc (Staphylococcus aureus) [mm]	Activity [5] [%]	Activity [6] [%]	zone of inhibition at 100 µg/disc (Klebsiella pneumoniae) [mm]	Activity [7] [%]	IC50 [7] [µg/mL]	Activity [8] [%]	Activity [9] [%]	Activity [10] [%]	Activity [11] [%]	zone of inhibition at 100 µg/disc (Dickeya chrysanthemi) [mm]	zone of inhibition at 100 µg/disc (Pseudomonas aeruginosa) [mm]	also measured
Cc1ccc(C2=Cc3n[nH]c(O)c3C(c3ccc(C)cc3)C2)cc1 (stereo unspecified)	85.2	80.5	0	814 (≈ 2570 µM)	31.5	0	0	40.3	5	34.9	18.2	0	18.1	123.54 (≈ 390 µM)	84.8	68.1	3.4	4.4	0	10	LC50 (Athelia rolfsii): 876 µg/mL (≈ 2770 µM)
COc1cc(C2CC(c3ccc(C)cc3)=Cc3n[nH]c(O)c32)cc(OC)c1OC (stereo unspecified)	90.6	90.2	0	738 (≈ 1880 µM)	79.3	0	0	90.8	0	89.9	56.9	0	56.9	29.7 (≈ 75.7 µM)	90.3	91.8	15	26.4	0	0	LC50 (Athelia rolfsii): 1170 µg/mL (≈ 2990 µM)
COc1ccc(C2CC(c3ccc(OC)c(OC)c3)=Cc3n[nH]c(O)c32)cc1 (stereo unspecified)	82.6	75.3	0	611 (≈ 1610 µM)	26.3	0	0	36.5	0	31.1	12.8	0	12.8	146.68 (≈ 388 µM)	82.6	58.8	3.5	5.3	0	0	LC50 (Athelia rolfsii): 894 µg/mL (≈ 2360 µM)
COc1ccc(C2CC(c3ccccc3)=Cc3n[nH]c(O)c32)cc1 (stereo unspecified)	90.2	89.7	0	718 (≈ 2260 µM)	79.7	0	0	89	0	88.4	50.3	0	50.2	29.62 (≈ 93 µM)	88.9	91.8	16.8	30.6	0	0	LC50 (Athelia rolfsii): 713 µg/mL (≈ 2240 µM)
COc1ccc(C2CC(c3ccc(Cl)cc3)=Cc3n[nH]c(O)c32)cc1 (stereo unspecified)	90	89.7	0	587 (≈ 1660 µM)	68.7	0	0	89.9	0	86.4	43.2	0	43.2	42.34 (≈ 120 µM)	89.8	91.2	13.9	21.7	0	0	LC50 (Athelia rolfsii): 941 µg/mL (≈ 2670 µM)
Oc1[nH]nc2c1C(c1ccccc1)CC(c1ccccc1)=C2 (stereo unspecified)	89.2	89	0	802 (≈ 2780 µM)	62.5	0	0	73.3	0	67.3	40.3	10	40.3	58.28 (≈ 202 µM)	89.1	90.6	9.1	10.9	0	0	LC50 (Athelia rolfsii): 873 µg/mL (≈ 3030 µM)
Cc1ccc(C2CC(c3ccccc3)=Cc3n[nH]c(O)c32)cc1 (stereo unspecified)	85.7	81.8	0	745 (≈ 2460 µM)	35.1	0	0	41.2	5	36.4	18.2	0	18.2	106.62 (≈ 353 µM)	85.7	69.9	9.2	14.5	0	10	LC50 (Athelia rolfsii): 922 µg/mL (≈ 3050 µM)
O=[N+]([O-])c1ccc(C2=Cc3n[nH]c(O)c3C(c3ccc4c(c3)OCO4)C2)cc1 (stereo unspecified)	87.3	87.9	0	931 (≈ 2470 µM)	38.4	0	0	50.7	0	44.5	19.8	0	19.8	95.82 (≈ 254 µM)	87.3	83.4	5.3	5.8	0	0	LC50 (Athelia rolfsii): 963 µg/mL (≈ 2550 µM)
COc1ccc(C2=Cc3n[nH]c(O)c3C(c3ccc(OC)c(OC)c3)C2)cc1 (stereo unspecified)	90.8	90.4	0	1030 (≈ 2730 µM)	85.8	0	0	91.4	0	90	65.3	0	65.3	23.94 (≈ 63.3 µM)	90.5	92.1	17.7	29.2	0	0	LC50 (Athelia rolfsii): 1240 µg/mL (≈ 3280 µM)
COc1ccc(C2CC(c3ccccc3)=Cc3n[nH]c(O)c32)cc1OC (stereo unspecified)	90.8	91.9	0	696 (≈ 2000 µM)	87.6	0	0	91.8	0	90.9	69.9	0	69.9	21.98 (≈ 63.1 µM)	90.5	91.9	18.1	30.2	0	5	LC50 (Athelia rolfsii): 817 µg/mL (≈ 2340 µM)
COc1ccc(C2CC(c3ccc(C)cc3)=Cc3n[nH]c(O)c32)cc1OC (stereo unspecified)	91	91.6	0	861 (≈ 2380 µM)	78.5	0	0	81.8	0	80.3	62.6	0	62.6	33.12 (≈ 91.4 µM)	91.7	91.4	15	25.9	0	0	LC50 (Athelia rolfsii): 939 µg/mL (≈ 2590 µM)
